Consider 25 molecules from ChEMBL document CHEMBL1129963, “Sulfonimidamide analogs of oncolytic sulfonylureas” (J Med Chem, 1997).

The structures appear in SMILES notation. Converted amounts (≈) assume the structure as drawn.

One series deals with CCRF-CEM. Description: In vitro cytotoxicity against CCRF-CEM cells. Format: functional, cell-based. The note with it: Homo sapiens. The method, boiled down:
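CCRF-CEM cells were grown in culture for 72 h with compound. The value is the concentration that inhibited growth to 50% of control growth.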

In series [1] the test system is Mus musculus. Description: In vivo antitumor activity against subaxillary implanted 6C3HED lymphosarcoma implanted in C3H mice at a dose of 300 mg/kg administered perorally twice daily for a period of 8 days. Type of series: functional. The settings on record: 192 h, route oral. The method, boiled down:
(§1)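 6C3HED lymphosarcoma was carried in C3H mice. Compound was dosed at the stated route and schedule for 8 days (daily, twice daily, or days 1, 3, 5, 7) and tumor growth inhibition was scored against controls. The table value is the lowest dose giving >80% inhibition, or the highest dose tested. Deaths per group were recorded.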

The subject of series [2] is Mus musculus. Description: In vivo antitumor activity against subaxillary implanted 6C3HED lymphosarcoma implanted in C3H mice at a dose of 300 mg/kg administered perorally daily for a period of 8 days. Type of series: functional. The note with it: 192 h, route oral. The essentials:
as §1

The subject of series [3] is Mus musculus. As to the kind of experiment: (§2) Metabolic breakdown to the o-sulfate of p-chloroaniline (2-amino-5-chlorophenyl sulfate) by giving 100 mg/kg oral doses of the compound. Type of series: functional. The method, boiled down:
(§3)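 Groups of two to four mice received single 100 mg/kg oral doses of each compound. Urine was pooled over 0-24 h, and the 2-amino-5-chlorophenyl sulfate excreted in 24 h per mouse was quantified as the marker of p-chloroaniline release.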

The subject of series [4] is Mus musculus. As to the kind of experiment: In vivo antitumor activity against subaxillary implanted 6C3HED lymphosarcoma implanted in C3H mice at a dose of 150 mg/kg administered perorally twice daily for a period of 8 days. The settings on record: for inhibition in vivo at 150 mg/kg: Mus musculus, 6C3HED, po, 192 h. Type of series: functional. The essentials:
as §1

For series [5], the system named is Mus musculus. Description: In vivo antitumor activity of compound against subaxillary implanted 6C3HED lymphosarcoma implanted in C3H mice at a dose of 75 mg/kg administered perorally twice daily for a period of 8 days. The note with it: 192 h, route oral. Type of series: functional. The method, boiled down: as §1
The subject of series [6] is Mus musculus. Description: In vivo antitumor activity of compound against subaxillary implanted 6C3HED lymphosarcoma implanted in C3H mice at a dose of 300 mg/kg administered intraperitoneally daily for a period of 8 days. The note with it: ip, 192 h, route intraperitoneal. Format: functional. The method, boiled down:
as §1

Series [7] has as its system Mus musculus. As to the kind of experiment: In vivo antitumor activity of compound against subaxillary implanted 6C3HED lymphosarcoma implanted in C3H mice at a dose of 243 mg/kg administered intraperitoneally daily for a period of 8 days. The settings on record: ip, 192 h, route intraperitoneal. Type of series: functional. The essentials: as §1
Series [8] relates to Mus musculus. As to the kind of experiment: In vivo antitumor activity of compound against subaxillary implanted 6C3HED lymphosarcoma implanted in C3H mice at a dose of 150 mg/kg administered intraperitoneally daily for a period of 8 days. The settings on record: ip, 192 h, route intraperitoneal. Format: functional. The method, boiled down: as §1
The test system of series [9] is Mus musculus. Description: In vivo antitumor activity of compound against subaxillary implanted 6C3HED lymphosarcoma implanted in C3H mice at a dose of 50 mg/kg administered perorally twice daily for a period of 8 days. The settings on record: 192 h, route oral. Type of series: functional. The essentials: as §1
Series [10] in a line: % dose converted to 2-amino-5-chlorophenyl sulfate. Format: ADME. The method, boiled down:
as §3

Series [11] is described as follows: % dose converted to 4-(S-amino-N-{[(4-chlorophenyl)amino]carbonyl}sulfonimidoyl)benzoic acid (compound 41). Type of series: ADME.
Series [12] in a line: as §2. Type of series: ADME, organism-based. Set-up: dose 100 mg/kg, route oral. The note with it: in vivo. The essentials:
as §3

On to `N[S+]([O-])(=NC(=O)Nc1ccc(Cl)cc1)c1ccccc1` (stereo not drawn), for which the IC50 in the series on CCRF-CEM is greater than 20 µg/mL. Besides, the inhibition in vivo at 300 mg/kg in the series with Mus musculus [1] worked out at 0%.

For the molecule `Cc1ccc([S+]([O-])(=NC(=O)Nc2ccc(Cl)cc2)NCCO)cc1` (stereo not drawn), the inhibition in vivo at 300 mg/kg in the series with Mus musculus [2] was 60%. This molecule also registered an IC50 in the series with CCRF-CEM greater than 20 µg/mL.

Consider `Cc1ccc(S(=O)(=O)NC(=O)Nc2ccc(Cl)cc2)cc1` [LY-181984], for which the Activity with Mus musculus [3] is 1.02 µM. In the series on Mus musculus [4], the inhibition in vivo at 150 mg/kg was 93%.

In turn, `CN[S+]([O-])(=NC(=O)Nc1ccc(Cl)cc1)c1ccc2c(c1)CCC2` (stereo not drawn) returned an IC50 in the series with CCRF-CEM of 10.8 µg/mL (≈ 29.7 µM). In the series with Mus musculus [4], testing at 150 mg/kg gave an inhibition in vivo of 75%.

For the molecule `Cc1cc([S+](N)([O-])=NC(=O)Nc2ccc(Cl)cc2)cc(C)c1Cl` (stereo not drawn), the IC50 in the series on CCRF-CEM is 6.2 µg/mL (≈ 16.7 µM). 300 mg/kg produced 0% inhibition in vivo in the series with Mus musculus [1].

In turn, `Cc1ccc([S+]([O-])(=NC(=O)Nc2ccc(Cl)cc2)NC(C)C)cc1` (stereo not drawn) came in with an inhibition in vivo at 75 mg/kg in the series with Mus musculus [5] of 86%. In the series on CCRF-CEM, this molecule registered an IC50 of 1.4 µg/mL (≈ 3.83 µM).

Take `CCCCNC(=O)N=[S+](N)([O-])c1ccc(C)cc1` (stereo not drawn): the inhibition in vivo at 300 mg/kg with Mus musculus [6] was 12%. The molecule further registered a 50% inhibitory concentration (IC50) in the series with CCRF-CEM greater than 20 µg/mL.

Molecule `Cc1ccc([S+]([O-])(=NC(=O)Nc2ccc(Cl)cc2)NCCc2ccccc2)cc1` (stereo not drawn) yielded an IC50 in the series with CCRF-CEM of 5.3 µg/mL (≈ 12.4 µM). The inhibition in vivo at 300 mg/kg in the series with Mus musculus [1] is 48%.

Take `Cc1ccc([S+](N)([O-])=NC(=O)Nc2ccc(Cl)c(Cl)c2)cc1` (stereo not drawn): in the series on CCRF-CEM, the IC50 was greater than 20 µg/mL. Further, testing at 300 mg/kg with Mus musculus [1] gave an inhibition in vivo of 14%.

Molecule `Cc1ccc(NC(=O)N=[S+](N)([O-])c2ccc(C)cc2)cc1` (stereo not drawn) showed an inhibition in vivo at 300 mg/kg in the series with Mus musculus [2] of 40%. This molecule yielded an IC50 with CCRF-CEM greater than 20 µg/mL.

Molecule `N[S+]([O-])(=NC(=O)Nc1ccc(Cl)cc1)c1ccc(C(=O)O)cc1` (stereo not drawn) yielded an inhibition in vivo at 243 mg/kg with Mus musculus [7] of 0%.

In the series with CCRF-CEM, `COC(=O)c1ccc([S+](N)([O-])=NC(=O)Nc2ccc(Cl)cc2)cc1` (stereo not drawn) registered an IC50 greater than 20 µg/mL. The inhibition in vivo at 300 mg/kg with Mus musculus [1] came out at 0%.

`CN[S+]([O-])(=NC(=O)N(C)c1ccc(Cl)cc1)c1ccc(C)cc1` (stereo not drawn) came in with an IC50 with CCRF-CEM greater than 20 µg/mL. Besides, in the series with Mus musculus [4], 150 mg/kg produced 91% inhibition in vivo.

In the series with CCRF-CEM, `N[S+]([O-])(=NC(=O)Nc1ccc(Cl)cc1)c1ccc(C=O)cc1` (stereo not drawn) registered an IC50 of 5.6 µg/mL (≈ 16.6 µM). At 150 mg/kg the inhibition in vivo with Mus musculus [8] was 80%.

Consider `CCCC[S+]([O-])(=NC(=O)Nc1ccc(Cl)cc1)NC` (stereo not drawn), for which the inhibition in vivo at 300 mg/kg in the series on Mus musculus [6] amounted to 7%. In addition, the IC50 in the series on CCRF-CEM is greater than 20 µg/mL.

In the case of `COc1ccc(NC(=O)N=[S+](N)([O-])c2ccc(C)cc2)cc1` (stereo not drawn), the IC50 with CCRF-CEM was greater than 20 µg/mL. At 300 mg/kg the inhibition in vivo in the series on Mus musculus [1] was 0%.

The molecule `CC(=O)OCc1ccc([S+](N)([O-])=NC(=O)Nc2ccc(Cl)cc2)cc1` (stereo not drawn) gave an inhibition in vivo at 50 mg/kg with Mus musculus [9] of 87%. Besides, the IC50 in the series with CCRF-CEM is greater than 20 µg/mL.

For `Cc1ccc([S+](N)([O-])=NC(=O)Nc2ccc(C(F)(F)F)cc2)cc1` (stereo not drawn), the IC50 in the series on CCRF-CEM was greater than 20 µg/mL.

On to `Cc1ccc([S+](N)([O-])=NC(=O)Nc2ccc(O)cc2)cc1` (stereo not drawn), for which at 300 mg/kg the inhibition in vivo in the series with Mus musculus [6] was 11%. For the same molecule, the IC50 in the series on CCRF-CEM is greater than 20 µg/mL.

On to `Cc1ccc([S+]([O-])(=NC(=O)Nc2ccc(Cl)cc2)N(C)C)cc1` (stereo not drawn), for which, in the series on CCRF-CEM, the IC50 was greater than 20 µg/mL. At 300 mg/kg the inhibition in vivo in the series with Mus musculus [1] was 63%.

For the molecule `Cc1ccc([S+]([O-])(=NC(=O)Nc2ccc(Cl)cc2)NCCCO)cc1` (stereo not drawn), in the series with CCRF-CEM, the IC50 was greater than 20 µg/mL. Moreover, 300 mg/kg produced 89% inhibition in vivo with Mus musculus [1].

In the case of `Cc1ccc([S+](N)([O-])=NC(=O)Nc2ccc(Cl)cc2)cc1` (stereo in doubt; 16(+)), the Dose converted in series [10] is recorded as less than 0.3%; in series [11], 17%. The Inhibition with Mus musculus [4] (route oral, 150 mg/kg) was found to be 5%.

`CCCCN[S+]([O-])(=NC(=O)Nc1ccc(Cl)cc1)c1ccc(C)cc1` (stereo not drawn): the IC50 in the series on CCRF-CEM was 0.4 µg/mL (≈ 1.05 µM). Moreover, the inhibition in vivo at 150 mg/kg in the series with Mus musculus [4] was determined as 88%.

In the series with CCRF-CEM, `CC(=O)N(C)[S+]([O-])(=NC(=O)Nc1ccc(Cl)cc1)c1ccc(C)cc1` (stereo not drawn) displayed an IC50 of 9.6 µg/mL (≈ 25.3 µM). 150 mg/kg produced 98% inhibition in vivo with Mus musculus [4].

Consider `Cc1ccc([S+](N)([O-])=NC(=O)Nc2ccc(Cl)cc2)cc1` (stereo in doubt; 14), for which the inhibition in vivo at 300 mg/kg in the series on Mus musculus [2] stood at 89%; in the series with Mus musculus [6], 98%. For the same molecule, the inhibition in vivo at 50 mg/kg with Mus musculus [9] was found to be 95%. In addition, the IC50 in the series on CCRF-CEM was greater than 20 µg/mL. Further, the Activity in series [12] was less than 0.2 µM. The same molecule yielded an inhibition in vivo at 150 mg/kg in the series on Mus musculus [8] of 92%.

The IC50 is the concentration at which inhibition is half-maximal. The low end stands for higher potency, the high end for lower potency. One may read the inhibition in vivo as the drop in the measured response relative to a control, in per cent. Higher therefore signals a response far below the control. The term Inhibition denotes the percentage by which the read-out fell short of the control.
